Activity data for seven compounds are collected here from ChEMBL document CHEMBL2086287, “An efficient one-pot synthesis and photoinduced DNA cleavage studies of 2-chloro-3-(5-aryl-4,5-dihydroisoxazol-3-yl)quinolines” (Bioorg Med Chem Lett, 2012).

Assay [1] has as its system Nucleic Acid. Nature of the assay: Induction of Escherichia coli pUC19 DNA cleavage assessed as conversion of supercoiled form of DNA to nicked and linear form of DNA at 80 uM treated after 2 hrs before UV-vis irradiation measured after 1 hr by ethidium bromide staining.
Assay [2] deals with Nucleic Acid. Nature of the assay: Induction of Escherichia coli pUC19 DNA cleavage assessed as conversion of supercoiled DNA to nicked form of DNA at 60 uM treated after 2 hrs before UV-vis irradiation measured after 1 hr by ethidium bromide staining. The class given is nucleic-acid assay. A digest of the protocol:
(§1)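 pUC-19 plasmid DNA photolysed at 365 nm for 2 h in 1:9 DMSO:Tris buffer ([…], pH 7.2) with test compound at 40–80 μM, 37 °C. A control lane without compound and dark-incubated samples were run alongside. Cleavage read by gel separation as the percentage of supercoiled (Form I) DNA converted to nicked (Form II) and linear (Form III) forms.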

The test system of assay [3] is Nucleic Acid. Nature of the assay: Induction of Escherichia coli pUC19 DNA cleavage assessed as conversion of supercoiled DNA to nicked form of DNA at 40 uM […] by ethidium bromide staining. The class given is nucleic-acid assay. The method, boiled down: as §1

As to `Clc1nc2ccccc2cc1C1CC(c2ccc(Br)cc2)=NO1` (stereo unspecified), the Activity came to 85% in the assay on Nucleic Acid [1], 50% in the assay on Nucleic Acid [2] and 20% in the assay on Nucleic Acid [3].
For `Cc1ccc(C2=NOC(c3cc4ccccc4nc3Cl)C2)cc1` (stereo unspecified), the Activity with Nucleic Acid [1] is 85%; with Nucleic Acid [2] it was 50%; in the assay with Nucleic Acid [3], 20%.
Taken in the same sequence, the figures for `COc1ccc(C2=NOC(c3cc4ccccc4nc3Cl)C2)cc1` (stereo unspecified) were 85%, 50% and 20%.
As for `Oc1ccc(C2=NOC(c3cc4ccccc4nc3Cl)C2)cc1` (stereo unspecified), the Activity in the assay with Nucleic Acid [1] worked out at 85%; with Nucleic Acid [2] it was 50%; in the assay on Nucleic Acid [3], 20%.
For `O=[N+]([O-])c1ccc(C2=NOC(c3cc4ccccc4nc3Cl)C2)cc1` (stereo unspecified) the same measures were 85%, 50% and 20%.
`Clc1nc2ccccc2cc1C1CC(c2ccccc2)=NO1` (stereo unspecified): the Activity was determined as 85% in the assay on Nucleic Acid [1], 50% with Nucleic Acid [2] and 20% in the assay with Nucleic Acid [3].
For `Clc1ccc(C2=NOC(c3cc4ccccc4nc3Cl)C2)cc1` (stereo unspecified) the same measures were 85%, 50% and 20%.
